Compound activity as filed in PubChem.
Rce1 inhib: yeast Ras-converting enzyme inhibition; Q03530; yeast membranes, quenched prenylated peptide cleavage fluorescence; calls only; 0.27% of 290,000 active;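 active means fall in fluorescence gain of 50% or more versus controls, with final raw signal at or below 3038400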
Target sequence (Q03530 whole entry, looked up): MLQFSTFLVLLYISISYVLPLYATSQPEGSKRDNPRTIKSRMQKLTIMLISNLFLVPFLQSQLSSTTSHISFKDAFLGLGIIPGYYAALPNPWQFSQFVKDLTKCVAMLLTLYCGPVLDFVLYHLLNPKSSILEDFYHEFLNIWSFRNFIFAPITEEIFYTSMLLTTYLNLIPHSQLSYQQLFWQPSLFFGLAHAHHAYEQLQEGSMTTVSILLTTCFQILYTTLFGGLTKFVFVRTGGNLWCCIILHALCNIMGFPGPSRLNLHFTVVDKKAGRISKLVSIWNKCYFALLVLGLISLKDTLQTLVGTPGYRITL
HCV core dimer: blocks dimerization of HCV core protein | 0.33% of 300,000 active | inhibition, % at 5 µM | TR-FRET GST/Flag-core106 dimerization, 1536-well | AID 1899;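 active means inhibition above the mean of all tested compounds plus 3 SD, set per screening campaign, cut at about 45% in these data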
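System: GST-tagged and Flag-tagged HCV core protein residues 1-106 / Input: core106 proteins, GST 13.5 nM and Flag 17 nM / Buffer or medium: KF-containing HEPES buffer, pH 7.45, DTT, CHAPS, BSA / Probe or stimulus: Eu-anti-GST and XL665-anti-Flag labelled anti-tag antibodies / Schedule: 4 h, 22.5 °C incubation / Technique: TR-FRET 671 and 617 nm emission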
Tb MetRS inh: blocks T. brucei methionyl-tRNA synthetase activity. AID 624268. 0.4% of 360,000 active. purified T. brucei MetRS, ATP depletion, Kinase-Glo luminescence. inhibition, % at 11.9 µM;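 active means inhibition above a per-plate cutoff of the control wells' mean inhibition plus 3 SD, cut at about 5.5% in these data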
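Test system: purified T. brucei MetRS enzyme. Also added: ATP, methionine and E. coli bulk tRNA substrates. Compound: 11.9 µM single point. Schedule: 15 min enzyme-compound preincubation, 2 h reaction, 10 min detection, 25 °C. Signal: luciferase luminescence of residual ATP, Kinase-Glo. Evaluation: percent inhibition versus plate control medians. Controls: DMSO wells, low control.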
NadD block: blocks S. aureus nicotinate mononucleotide adenylyltransferase | purified NadD enzyme, colorimetric absorbance read-out | inhibition, % at 20 µM | 0.78% of 360,000 active | AID 602399; in the data active means inhibition above about 26%
DSG3 Ab inh: human desmoglein-3 autoantibody binding inhibition; P32926; DSG3-coupled beads, scFv-anti-DSG3-GFP binding, flow cytometry; stronger effect = lower value; binding (percent of control), % at 10 µM; 0.48% of 310,000 active; AID 588358;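 active means binding more than 3 SD below its plate's average and above zero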;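 further: hits lower antibody fragment binding to DSG3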
NadD conf: confirmation of Staphylococcus aureus NadD inhibitors; shares compounds with NadD block; purified S. aureus NadD, colorimetric enzyme assay; inhibition, % at 20 µM; 13% of 2,000 active; in the data active means inhibition mostly above about 42%, no sharp cut-off; inactive means mostly below about 42%
Numbers stand for hits. Sampled rows, rich in hits. Any-hit rate of the full collection: about 1.9%.

`CCCn1c(=O)c(C(=O)NNS(=O)(=O)c2ccc(Cl)cc2)c(O)c2ccccc21` gave Rce1 inhib inactive, HCV core dimer inactive, Tb MetRS inh inactive, NadD block 30.1, DSG3 Ab inh inactive and NadD conf inactive.
CCCCCCCCC(=O)NNC(=O)c1c(O)c2ccccc2n(CCC)c1=O was read as Rce1 inhib inactive, HCV core dimer inactive, Tb MetRS inh inactive, NadD block inactive and DSG3 Ab inh inactive.
For Cc1onc(-c2c(Cl)cccc2Cl)c1C(=O)NC(=S)Nc1sc2c(c1C(N)=O)CCC(C)C2 (configuration not stated) the results were Rce1 inhib inactive, HCV core dimer inactive, Tb MetRS inh inactive, NadD block 31.2, DSG3 Ab inh inactive and NadD conf inactive.
COc1ccc(OC)c(/C=C/C(=O)OCC(=O)Nc2nnc(-c3ccccc3)o2)c1 was read as Tb MetRS inh inactive, NadD block 44, DSG3 Ab inh inactive and NadD conf 60.
Screening CCN(CC)C(=O)C1CCCN(C/C(C)=C/c2ccccc2)C1 (configuration not stated) returned Rce1 inhib inactive, HCV core dimer inactive, Tb MetRS inh inactive, NadD block inactive and DSG3 Ab inh inactive.
Cc1cc(C(=O)N/N=C/c2cc(Br)ccc2OC(=O)c2ccccc2Cl)n[nH]1 was read as Rce1 inhib inactive, HCV core dimer inactive, Tb MetRS inh inactive, NadD block 35.3, DSG3 Ab inh inactive and NadD conf inactive.
For O=C(Nc1ccccc1Cl)c1cccc(NC(=O)c2cccs2)c1 the results were Rce1 inhib inactive, Tb MetRS inh inactive, NadD block inactive and DSG3 Ab inh inactive.
Screening O=C(CSc1ncnc2c1cnn2-c1ccc(Cl)cc1)NCc1ccc2c(c1)OCO2 returned Rce1 inhib inactive, HCV core dimer inactive, Tb MetRS inh inactive, NadD block inactive and DSG3 Ab inh inactive.
`CCCCCCCCCC(=O)NNC(=O)c1c(O)c2ccccc2n(CCC)c1=O` gave Rce1 inhib inactive, HCV core dimer inactive, Tb MetRS inh inactive, NadD block 38.1, DSG3 Ab inh inactive and NadD conf inactive.
For CC(=O)Oc1ccc(C(=O)[C@H]2[C@H]3C(=O)N(c4cccc5ccccc45)C(=O)[C@H]3[C@@H]3C=CC=NN32)cc1 the results were Rce1 inhib inactive, HCV core dimer 52.1, Tb MetRS inh inactive, NadD block 45.4, DSG3 Ab inh inactive and NadD conf inactive.
CCOC(=O)C1=C(C)N=c2sc(=Cc3cc(Cl)c(OCC(=O)O)c(Cl)c3)c(=O)n2C1c1cccc(OC)c1 (configuration not stated) was read as Tb MetRS inh inactive, NadD block 34 and NadD conf 52.
Screening Cc1ccc(NC(=O)Nc2nnc(-c3ccncc3)s2)cc1C returned Rce1 inhib inactive, HCV core dimer inactive, Tb MetRS inh inactive, NadD block inactive and DSG3 Ab inh inactive.
COc1ccc(Br)cc1/C=N/NC(=O)c1ccc(OC)c(OC)c1 was read as Rce1 inhib inactive, HCV core dimer inactive, Tb MetRS inh inactive, NadD block inactive and DSG3 Ab inh inactive.
`C[C@H](CCC(=O)O)[C@H]1CC[C@H]2[C@@H]3C(=O)C[C@@H]4CC(=O)CC[C@]4(C)[C@H]3CC(=O)[C@]12C` gave Rce1 inhib inactive, HCV core dimer inactive, Tb MetRS inh inactive, NadD block inactive and DSG3 Ab inh inactive.
Cc1c(C(=O)N/N=C/c2ccc(-c3ccccc3[N+](=O)[O-])o2)sc(N)c1C#N was read as Rce1 inhib inactive, HCV core dimer inactive, Tb MetRS inh inactive, NadD block 35.8, DSG3 Ab inh inactive and NadD conf inactive.
COc1ccc(C(=O)[C@H]2[C@H]3C(=O)N(c4ccc(OC(C)=O)cc4)C(=O)[C@H]3C3C=CC=NN32)cc1 (some centres not stated) was read as Rce1 inhib inactive, HCV core dimer inactive, Tb MetRS inh inactive, NadD block inactive and DSG3 Ab inh inactive.
Cc1nnc(NC(=O)C2CC(=O)N(c3ccc4c(c3)OCCO4)C2)s1 (configuration not stated) was read as Tb MetRS inh inactive, NadD block inactive and DSG3 Ab inh inactive.
